Bioassay records (PubChem BioAssay)
A selection: hits, their analogues and other compounds. The true share with any hit is near 2.6%.
DENV2 CPE rescue – inhibitors of DENV2 cytopathic effect; actives 1.7% (n = 350,000); AID 651640; DENV2-infected cells, cytopathic effect rescue, plate reader; CPE inhibition, % at 9.99 µM; in the data active = CPE inhibition above about 20%, passing the limit was not always enough; inconclusive = no clear call, values can overlap the other calls; tested in BHK-21 cells;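 note: 0% = median of neutral control wells and 100% = median of positive control wells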
E-selectin induc – induces E-selectin expression in human endothelial cells; actives 0.37% (n = 260,000); AID 686992; HUVEC E-selectin immunofluorescence imaging; normalized: neutral wells 0, TNF-alpha wells 100; activation, % at 7.58 µM; P16581;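 active = mean E-selectin-positive cell signal at least 10% of the positive control, reached in at least 60% of replicates, without over 20% cell loss; inconclusive = no rule given, readout overlaps actives, possibly toxicity-flagged; inactive = the rest, including those meeting only one limit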
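Assay system: HUVEC, human umbilical vein endothelial cells / Amount: 3,000 HUVEC/well / Controls: TNF-alpha positive control, DMSO neutral control / Compound dosing: single concentration / Medium: EGM-2 over gelatin coat / Evaluation: percent E-selectin-positive cells / Signal: immunofluorescence imaging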
CFTR F508del cor – correctors of CFTR F508del function in bronchial epithelial cells. CFBE cells, YFP halide quenching; stimulated with forskolin plus potentiator P3; % fluorescence drop versus neutral controls. activity (quench increase), % at 7.58 µM. actives 0.36% (n = 350,000);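 active = mean added fluorescence quench of at least 8% versus neutral control, with both replicates also reaching 8%; inconclusive = only one of the mean or replicate conditions met; inactive = mean below 8% and not both replicates reaching 8%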;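 note: cells transiently co-express mutant CFTR-F508del with the halide-sensitive YFP; corrector assay measuring rescue of mutant channel to the surface after 24 h compound exposure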
miR-122 sensor – miR-122 inhibition in Huh7 cells | Huh7 miR-122 Renilla luciferase sensor, 48 h; neutral wells = 0, positive control = 100 | activation (reporter increase), % at 12.5 µM | actives 0.3% (n = 340,000);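 active = mean replicate activation score at least 90 and every replicate individually at or above 90; inconclusive = only one of the two criteria met; inactive = neither criterion met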;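 note: higher luciferase means less miR-122 activity so hits act as miR-122 inhibitors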
GSIS activator – GLuc luminescence reporter in INS-1E cells, primary screen for activators of glucose-dependent secretion of insulin; INS-1E GLuc reporter insulin secretion, 2-3 h; activation, % at 16.6 µM; actives 0.61% (n = 370,000); AID 743287;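 active = lowest replicate activation of at least 40%, so every replicate reaches that level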;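 note: 0% = median of neutral control wells and 100% = median of IBMX positive control wells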
ERAP1 inh – blocks human ERAP1 aminopeptidase activity; inhibition, % at 10.7 µM; recombinant ERAP1, Leu-AMC fluorescence, 60 min; actives 0.15% (n = 340,000);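 active = mean replicate inhibition of at least 30%, or all replicates individually reaching that 30% level; inactive = mean below 30% and not every replicate reaching it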;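 note: 0% = neutral control wells and 100% = L-leucinethiol positive control wells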
Target sequence (Q9NZ08 whole entry, looked up): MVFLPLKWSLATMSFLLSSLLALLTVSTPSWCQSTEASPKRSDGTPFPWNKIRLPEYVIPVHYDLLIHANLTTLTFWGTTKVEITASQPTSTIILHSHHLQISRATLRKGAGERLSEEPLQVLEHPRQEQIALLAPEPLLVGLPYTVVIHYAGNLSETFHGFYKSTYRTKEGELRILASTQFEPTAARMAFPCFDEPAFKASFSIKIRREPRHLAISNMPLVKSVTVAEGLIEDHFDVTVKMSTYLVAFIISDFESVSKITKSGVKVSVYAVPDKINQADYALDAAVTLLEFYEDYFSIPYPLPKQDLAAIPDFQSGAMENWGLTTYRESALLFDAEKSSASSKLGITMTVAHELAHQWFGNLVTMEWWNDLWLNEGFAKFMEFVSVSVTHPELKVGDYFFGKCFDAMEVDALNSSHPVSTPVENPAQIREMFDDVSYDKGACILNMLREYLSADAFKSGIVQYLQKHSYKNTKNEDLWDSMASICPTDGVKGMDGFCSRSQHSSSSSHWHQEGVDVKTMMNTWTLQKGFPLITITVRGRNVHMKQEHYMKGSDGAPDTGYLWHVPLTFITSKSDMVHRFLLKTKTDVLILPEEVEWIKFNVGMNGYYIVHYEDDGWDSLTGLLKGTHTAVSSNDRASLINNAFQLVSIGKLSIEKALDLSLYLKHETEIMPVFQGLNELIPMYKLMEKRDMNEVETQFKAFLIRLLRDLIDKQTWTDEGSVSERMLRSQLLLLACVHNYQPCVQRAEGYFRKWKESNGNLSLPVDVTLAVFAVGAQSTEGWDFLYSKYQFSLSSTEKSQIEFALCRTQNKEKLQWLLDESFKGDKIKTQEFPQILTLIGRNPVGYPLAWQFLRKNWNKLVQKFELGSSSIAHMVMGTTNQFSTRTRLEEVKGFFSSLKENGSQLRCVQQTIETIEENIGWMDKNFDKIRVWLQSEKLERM
Active calls of the source: *; u = inconclusive; x = not tested or not shown; ! = not confirmed by another sample; [ ] = remark or other dose.

SMILES | DENV2 CPE rescue | E-selectin induc | CFTR F508del cor | miR-122 sensor | GSIS activator | ERAP1 inh
CC1=NCCN1CCNC(=O)Nc1ccc(C(C)(C)C)cc1 | 24* | x | -2 | -6 | -13 | x
Cc1ccc(N(C)C)cc1 | 22* | x | 2 | x | 10 | 0
O=C(Nc1ccccc1)N1CCCCN2[C@H](CO)[C@H](c3ccc(C4=CCCCC4)cc3)[C@@H]2C1 | 4 | 0 | -3 | 2[16.7 µM] | -13 | 3
CC(=O)Nc1cccc2c1O[C@@H](CN(C)C(=O)NC(C)C)[C@@H](C)CN(C)C2=O | x | x | x | x | -2 | x
COc1ccccc1Cn1c(=O)oc2ccccc21 | -15 | 0 | 0 | -6 | 43* | 0
COc1ccc2c3c(n(C)c2c1)[C@H](CO)N(C(=O)NC(C)C)CC31CN(C(C)=O)C1 | 1 | 0 | -1 | x | 13 | x
Nc1nc(N)nc(-c2cccc([N+](=O)[O-])c2)n1 | -9 | 0 | -3 | -6 | 60* | -1
COc1ccc(CCNC(=O)COC(=O)CCC(=O)c2ccc(F)cc2)cc1OC | 6 | -1 | 1 | x | 87* | x
O=C(/C=C/[C@H]1O[C@@H](n2ccc(=O)[nH]c2=O)[C@H](O)[C@@H]1O)NCCc1cccs1 | 7 | 0 | -2 | -4 | -17 | -3
CCC(C)OC(=O)C[N+](C)(C)CCOC1CC2CCC1(C)C2(C)C (stereo not drawn) | -2 | x | 0 | 3 | -15 | 2
C[C@@H]1CN([C@H](C)CO)C(=O)CCCn2nncc2CO[C@H]1CN(C)C(=O)Nc1ccccc1F | 0 | 1 | -1 | 0[16.7 µM] | 6 | 1
CCN(Cc1ccccc1)Cc1nc(CCc2ccccc2)no1 | -3 | 1 | 2 | x | -42 | 3
C=CCN1C(=O)[C@@]2(O[C@@H](CCn3cc([C@H](O)c4ccccc4)nn3)[C@H]([Si](C)(C)c3ccc(OC)cc3)[C@H]2C)c2ccccc21 | -5 | x | 4 | x | x | -8
CC(C)CC(COCc1ccc(C(F)(F)F)cc1)N1CCN(C(=O)c2ccc(C(F)(F)F)cc2)CCC1=O (stereo not drawn) | 5 | 1 | -2 | 1 | -24 | 1
N#CCCCc1cc2ccccc2cn1 | -11 | x | 0 | -4 | 51* | -4
Cc1ccc(CN2C(=O)CCC2(C)c2nnnn2Cc2ccccc2)cc1 (stereo not drawn) | u | 4 | 0 | x | 10 | x
COc1ccc(/C=N/NC(=O)COc2ccccc2-c2ccccc2)cc1 | x | x | x | 129* | -4 | 6
C[C@@H]1CN([C@@H](C)CO)S(=O)(=O)c2ccc(C#CC(C)(C)O)cc2O[C@@H]1CN(C)C(=O)C1CCCCC1 | 21* | 1 | -3 | 11[16.7 µM] | -5 | 0
O=c1c2ccccc2sn1-c1ccc(F)cc1 | -3 | 0 | -4 | 2 | 145* | 52*
CCCCn1c(=O)[nH]c(=O)c2c1nc(-c1ccc([N+](=O)[O-])cc1)n2CC | -7 | 3 | 1 | x | 191* | -3
COc1cc(C2SCCS2)cc(Br)c1Oc1ncccc1[N+](=O)[O-] | -3 | 61* | 0 | 6 | -2 | x
C[C@H](CO)N1C[C@H](C)[C@@H](CN(C)Cc2ccccc2)Oc2c(NS(=O)(=O)c3cn(C)cn3)cccc2C1=O | 30*! | 0 | -1 | 42[16.7 µM] | 11 | 0
COc1ccc(NC(=O)N(C)C[C@H]2OCCCC[C@@H](C)Oc3ccc(NC(=O)Cc4ccccc4)cc3C(=O)N([C@H](C)CO)C[C@@H]2C)cc1 | 0 | 0 | -2 | 7[16.7 µM] | -9 | 1
Nc1nc(SCc2nc3scc(-c4ccccc4)c3c(=O)[nH]2)n[nH]1 | 10 | x | -1 | -6 | 55* | 0
CCCN(CCC)CCCNC(=O)c1cc2c(=O)[nH]c3ccccc3c2n1C | 29* | -2 | 0 | x | 5 | 3
SMILES | DENV2 CPE rescue | E-selectin induc | CFTR F508del cor | miR-122 sensor | GSIS activator | ERAP1 inh
O=C(O)CCS(=O)(=O)c1cccc2cccnc12 | x | x | x | -4 | -10 | x
C[C@H]1CN([C@@H](C)CO)C(=O)Cc2cc(NS(C)(=O)=O)ccc2O[C@H]1CN(C)C(=O)Nc1ccc(C(F)(F)F)cc1 | 3 | x | -2 | 8[16.7 µM] | -1 | 3
O=C(Nc1ccc(S(=O)(=O)NCCc2ccccc2)cc1)c1ccc(Br)o1 | x | x | x | 201* | x | x
CCOC(=O)Nc1ccc(NS(=O)(=O)c2ccc(C)cc2)cc1 | x | x | x | 206* | x | x
O=C(Nc1cccc(F)c1)N1CCCCN2[C@@H](CO)[C@H](c3ccc(C#Cc4ccccc4)cc3)[C@@H]2C1 | 0 | -1 | 8.9* | -9[16.7 µM] | -5 | -5
Cc1ccc(CS(=O)Cc2ccc(C(=O)NCc3ccccc3)o2)cc1 (stereo not drawn) | -4 | x | 0 | -4 | 43* | 1
O=C(CNc1cccc(S(=O)(=O)N2CCOCC2)c1)Nc1cccc(Br)c1 | 27* | 0 | 3 | 28 | -14 | -1
OC[C@@H]1CC[C@@H]2O[C@H](CCc3ccc(-c4ccc(F)cc4)cc3)[C@@H](n3cc(C4CC4)nn3)C[C@@H]2O1 | 3 | x | -2 | x | x | 1
N#CC1(Cc2ccc(Cl)cc2)c2ccccc2C=CN1C(=O)c1ccccc1 (stereo not drawn) | x | x | x | x | -22 | x
O=C(NCc1ccccc1)C1=C[C@H](c2ccc3c(c2)OCO3)C[C@H](OCc2ccc(CO)cc2)O1 | 10 | 0 | 0 | 0 | 8 | 1
Cc1ccc(C)c(OCC(=O)N/N=C/c2c(C)nn(-c3ccccc3)c2Cl)c1C | x | x | x | x | 297* | x
CCO[C@H]1OC(C(=O)O)=C[C@@H](c2ccc3c(c2)OCO3)[C@@H]1CCCO | 24* | 1 | -1 | -4 | x | -3
CC(C)N1CCN(Cc2ccncc2)CC1CCO (stereo not drawn) | 11 | x | 0 | x | 10 | 0
COc1ccc(NC(=O)Nc2cccc3c2O[C@@H](CN(C)Cc2ccccc2)[C@@H](C)CN([C@@H](C)CO)C3=O)cc1 | -6 | 0 | -1 | 39[16.7 µM] | 10 | -2
O=C(NCc1ccncc1)c1cccc(S(=O)(=O)Nc2ccc(F)cc2)c1 | 7 | 0 | 1 | 91* | -2 | -2
